Compound activity: PubChem, several laboratories
A selection: hits, their analogues and other compounds. The true share with any hit is near 3%.
DDE Tn6 FP inh: inhibitors of Tn6 peptide binding to human fibrin DD(E) | AID 720509 | Fibrin DD(E) TRITC-Tn6 fluorescence polarization displacement | P02675 | 0.21% of 370,000 active | inhibition, % at 8.3 µM;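 active means inhibition above a per-campaign cutoff: mean of compounds within control limits plus 3 SD, cut at about 15% in these data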;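 further: 0% = median of all compound wells on the plate and 100% = blocking peptide control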
proKLK7 act: activates the human kallikrein-7 zymogen; 0.9% of 370,000 active; activation, % at 7 µM; purified proKLK7, EDANS-DABCYL substrate fluorescence; 100% is mature enzyme control, 0% vehicle; P49862;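 active means activation above the mean of all tested compounds plus 3 SD, computed per campaign excluding outliers beyond control limits, cut at about 13% in these data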
CendR NRP1 mod: alters CendR peptide binding to human NRP-1; O14786; FAM-RPARPAR peptide binding to NRP-1, fluorescence polarization; inhibition, % at 25 µM; 0.85% of 360,000 active; AID 602438;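 active means inhibition or corrected inhibition above about 18%, plus a signal ratio from 0.5 to 1.5, limit read from the data, passing the limit was not always enough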
PLC-gamma1 inh: blocks human PLC-gamma1 enzyme activity; P19174; purified PLC-gamma1, fluorogenic substrate, fluorescence; inhibition, % at 12.2 µM; 0.84% of 370,000 active; AID 720700; in the data active means inhibition above about 9.5%
DDE Tn7 FP inh: inhibitors of Tn7 peptide binding to human fibrin DD(E) | P02675 | FP displacement of FITC-Tn7 peptide from fibrin DD(E); 0% = median of compound wells per plate | inhibition, % at 8.3 µM | 0.13% of 370,000 active | AID 720508;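 active means inhibition above the mean of compounds falling within the control limits plus 3 SD of them, cut at about 14% in these data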;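 further: 0% = plate median of compound wells and 100% = 10 µM Aha-Tn7 peptide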
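Test system – human fibrin DD(E) · Times – 10 min preincubation, 3 h with tracer, room temperature · Detection – fluorescence polarization of the labelled Tn7 tracer · Measure – percent inhibition normalized to high-control wells · Benchmarks – high control wells with 10 µM unlabelled Aha-Tn7 peptide (full inhibition) · Repeats – singlicate testing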
PLC-beta3 inh: PLC-beta3 (human) inhibition, primary screen; Q01970; Purified PLC-beta3, fluorogenic substrate, fluorescence; inhibition, % at 12.2 µM; 0.18% of 370,000 active; in the data active means inhibition above about 11%;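 further: 0% = median of compound wells on plate and 100% = full blocker control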
* marks the source's active call; other numbers are inactive results; i = inactive; x = no result shown.

SMILES	DDE Tn6 FP inh	proKLK7 act	CendR NRP1 mod	PLC-gamma1 inh	DDE Tn7 FP inh	PLC-beta3 inh
CCn1c(=O)n(CC)c2cc(N3CCCC3)c(NC(=O)c3ccccc3C)cc21	4	-1	27*	-15	-3	-23
CN1C(=O)c2cc(NC(=O)c3ccc(F)cc3)ccc2OC[C@H]2O[C@H](CC(=O)NC3CCC3)CC[C@H]21	-3	0	x	-1	6	2
COC(=O)C[C@@H]1CC[C@H]2[C@@H](COc3ccc(NC(=O)NC(C)C)cc3C(=O)N2C)O1	1	0	x	2	0	1
CCCC[C@H]1C2CC(OC(=O)Nc3ccc(C)cc3)C(C2)[C@H]2CCCCN21 (stereo partly specified)	2	0	x	7	1	0
COc1ccc(CCC(=O)N2CCCC(Nc3ccc(OC)cc3)C2)cc1 (stereo unspecified)	6	0	-49	0	2	-4
CC1c2cc3c(cc2CCN1C(=O)c1ccc(Cl)cc1)OCCCO3 (stereo unspecified)	0	1	-9	6	-3	-9
Cc1ccc(N=Nc2c(N)n[nH]c2N)cc1	6	1	-7	9	-8	3
CCOCCCNC(=O)C(NC(=O)CNC(C)=O)c1ccc(Cl)cc1 (stereo unspecified)	2	1	24*	0	-5	5
COc1c2ccc(C(=O)NCc3cc(C(F)(F)F)cc(C(F)(F)F)c3)cc2nn1C	1	-4	28*	-284	-6	-375
S=C(NNC(=S)Nc1ccccc1)Nc1ccccc1	-2	0	-7	0	1	2
C=CCn1c(SCc2c(Cl)cccc2Cl)nnc1-c1cccc(C)c1	7	0	x	1	2	0
CC1CN(c2ccccc2)c2nc3c(c(=O)[nH]c(=O)n3C)n2C1 (stereo unspecified)	5	0	-1	2	1	-6
Cc1cccc(/N=C2/NC(=O)C(Cc3ccccc3)S2)n1 (stereo unspecified)	6	1	15	5	-2	-6
O=C(/C(=C/c1ccccc1)c1ccccc1)N1CCCCC1	1	-1	5	-1	1	0
COc1ccc(CNC(=O)CCNS(=O)(=O)c2ccc(Cl)cc2)cc1	-4	0	28*	4	-6	-10
CCCCNC(=O)C[C@H]1C[C@@]2(C(=O)OC)C(=C[C@H](C3CCCC3)O[C@@H]2C)N(Cc2ccco2)C1=O	-3	1	x	-2	-5	6
COc1ccc(-n2c(SC/C=C/c3ccccc3)nnc2-c2cccs2)cc1	-7	1	x	0	-7	1
COc1ccc2c3c(cccc13)C(=O)N(O)C2=O	1	1	17	-78	1	-100
CCC1CCCCN1C(=S)Nc1ccc(OC(F)F)cc1 (stereo unspecified)	-6	-1	27*	5	-1	-5
CCCCOc1ccc(CSCCN=C(N)N)cc1	-3	1	40*	0	4	3
CC(C)(C)C1CCc2[nH]nc(C(=O)O)c2C1 (stereo unspecified)	4	0	-6	15*	6	10
O=C(NCCc1ccccc1)c1ccc(Br)o1	9	0	24*	-3	10	1
Cc1nc2ncnn2c(C)c1CCC(=O)O	-3	0	-6	10*	-2	9
O=C(CSc1ccc(-c2ccc(F)cc2)nn1)NC1CCCCC1	0	0	19*	2	5	1
Fc1ccc(-n2nnc(-c3cccnc3)n2)cc1	-2	0	27*	4	0	8
SMILES	DDE Tn6 FP inh	proKLK7 act	CendR NRP1 mod	PLC-gamma1 inh	DDE Tn7 FP inh	PLC-beta3 inh
COC(=O)C[C@H]1c2cc(C(F)(F)F)ccc2S(=O)(=O)N1Cc1ccccc1	9	0	25*	-3	3	1
Cc1noc(C)c1NC(=O)N(C)C[C@H]1Oc2c(NC(=O)NC(C)C)cccc2C(=O)N([C@H](C)CO)C[C@@H]1C	5	0	25*	-4	2	1
CCOc1ccc(-c2cc(C(=O)NCCCn3ccnc3)c3ccccc3n2)cc1	-4	-16	-14	i	-4	i
COc1ccccc1-c1nnc(SCC(=O)NC2CCCCC2)n1N	-1	0	-12	2	-1	1
Cc1cc(C(=O)OCC(=O)NC2CCS(=O)(=O)C2)c2ccccc2n1 (stereo unspecified)	8	-1	6	-2	-1	-14
Cc1[nH]n(-c2ccccc2)c(=O)c1C(C[N+](=O)[O-])c1ccccc1Cl (stereo unspecified)	7	0	31*	0	-1	-2
COc1cc(OC)cc(C(=O)Nc2ncc3c(n2)CC(C)CC3=O)c1 (stereo unspecified)	1	0	35*	1	5	11
CC1CCCN(Cc2c(O)ccc3c4c(c(=O)oc23)CCCC4)C1 (stereo unspecified)	-3	101*	-20	i	-1	i
Cc1ccc(SCC(=O)OCC(=O)N(C)C2CCS(=O)(=O)C2)cc1C (stereo unspecified)	2	0	51*	0	4	-9
O=C(CSc1n[nH]c(=O)n1C1CC1)Nc1ccccc1	-10	0	6	3	4	-4
CC(C)CNS(=O)(=O)/C=C/c1ccc(F)cc1CNC(=O)OC(C)(C)C	2	0	x	2	7	4
Cn1nnnc1SCc1nnc(-c2ccc(F)cc2)o1	-3	0	25*	1	2	3
Cc1ccccc1NC(=S)NC(=O)COc1ccccc1C	3	0	22*	4	1	-5
COc1cc(C2C3CN(C)CC=C3C(C#N)=C(N)C2(C#N)C#N)ccc1OC(C)C (stereo unspecified)	1	1	-2	-73	-5	-104
O=C(COC(=O)CNC(=O)c1ccc(Cl)cc1Cl)NC(=O)NCc1ccccc1	-7	0	19	11*	-6	-1
CCOC(=O)[C@]12CCCCC/C=C\1N(CCc1ccc(Cl)cc1)C(=O)[C@H]2CC(=O)NCC12CC3CC(CC(C3)C1)C2	7	0	x	-1	7	2
Fc1ccc(C2=Nc3cccc4cccc(c34)N2)cc1	-1	0	0	-3	6	-3
COc1ccc(C(CNC(=O)c2cc3ccccc3o2)N2CCCCC2)cc1 (stereo unspecified)	5	0	7	2	-6	7
CC(C)c1ccc(NC(=O)CN2C(=O)NC3(CCCC3)C2=O)cc1	3	0	24*	1	-1	-2
COCC(C)n1c(SCC(=O)Nc2ccc3c(c2)OCCO3)nc2ccccc2c1=O (stereo unspecified)	8	1	22*	4	-2	-4
